One may read the IC50 as the concentration at which inhibition is half-maximal. By Inhibition is commonly meant the relative decrease from the control value, in per cent. Higher therefore signals a strong effect. The MIC is the smallest concentration in the dilution series that meets the test's criterion for growth inhibition. A high value points to a need for much substance. What is called EC99 is the point of the concentration-response curve where the effect stands at 99%. One may read the EC90 as the point of the concentration-response curve where the effect stands at 90%. A higher EC90 goes with weaker potency.

Data on 16 molecules can be found in ChEMBL document CHEMBL1135898, “Synthesis and antimycobacterial activity of 6-arylpurines: the requirements for the N-9 substituent in active antimycobacterial purines” (J Med Chem, 2002).

Assay [1] deals with K562. The assay can be described thus: Cytostatic activity against chronic myelogenous leukemia cells (K-562) based on its ability to inhibit [3H]thymidine incorporation. The class given is functional, cell-based. The conditions noted are these: Homo sapiens. In outline: (§1)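 K-562 chronic myelogenous leukemia cells; cytostatic effect read as inhibition of [3H]thymidine incorporation. Reported as percent inhibition at 10 μg/mL, with EC50 derived only for the more toxic compounds.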

In assay [2] the test system is Mycobacterium tuberculosis. The assay can be described thus: Percent inhibition of Mycobacterium tuberculosis H37Rv at 6.25 µg/ml concentration in BACTEC 12B medium using microplate alamar blue assay. Type of assay: functional. Summed up:
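Primary screen at single concentration 6.25 μg/mL against M. tuberculosis H37Rv (ATCC 27294) in BACTEC 12B medium, read by microplate alamar blue assay; fluorescent compounds instead tested in BACTEC 460 radiometric system. Percent growth inhibition reported.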
Background: Alamar Blue is a resazurin reagent that responds to reducing activity.

Assay [3] is described as follows: Selectivity Index, SI = IC50:MIC.ND means not determined. The class given is functional.
In assay [4] the test system is K562. The assay is described as follows: Cytostatic activity against chronic myelogenous leukemia cells (K-562) based on its ability to inhibit [3H]thymidine incorporation (at 1.0 g/ml). The class given is functional, cell-based. The conditions noted are these: Homo sapiens. Summed up:
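K-562 leukemia cells; inhibition of [3H]thymidine incorporation measured at 1.00 μg/mL instead of the usual 10 μg/mL because of low compound solubility.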

The next assay relates to Vero. The assay is described as follows: Minimum inhibitory concentration for testing cytotoxicity in VERO cells. The conditions noted are these: Chlorocebus sabaeus. The class given is functional, cell-based. In outline:
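VERO cells exposed 72 h to compound at concentrations up to 62.5 μg/mL. Viability read by cellular MTT conversion to formazan, and an IC50 was derived.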

Assay [5] has as its system K562. The assay is described as follows: Cytostatic activity against chronic myelogenous leukemia cells (K-562) based on its ability to inhibit [3H]thymidine incorporation. The class given is functional, cell-based. The conditions noted are these: Homo sapiens. Summed up:
as §1
In general terms: Dividing cells build labelled thymidine or BrdU into new DNA.

The subject of another assay is Lacticaseibacillus casei. The assay can be described thus: Minimum Inhibitory Concentration against drug-resistant strain of Lactobacillus casei. Type of assay: functional.
In assay [6] the test system is Mycobacterium tuberculosis. The assay is described as follows: Concentration effecting 99% reduction of Mycobacterium tuberculosis strain Erdman, growth in monolayers of mouse bone marrow macrophages after 7 days. Type of assay: functional. The conditions noted are these: 168 h.
The test system of assay [7] is Mycobacterium tuberculosis. The assay is described as follows: Concentration effecting 90% reduction of Mycobacterium tuberculosis strain Erdman, growth in monolayers of mouse bone marrow macrophages after 7 days. The class given is functional. The conditions noted are these: 168 h.
The test system of assay [8] is Mycobacterium tuberculosis. The assay can be described thus: Antibacterial activity against Mycobacterium tuberculosis H37Rv in BACTEC 12B medium using microplate alamar blue assay. Type of assay: functional. In outline: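 MIC against M. tuberculosis H37Rv (ATCC 27294) by microplate alamar blue assay (MABA) in BACTEC 12B medium; compounds reaching ≥90% inhibition in the primary screen were re-tested at lower concentrations. MIC defined as minimum concentration giving 90% inhibition of growth; rifampin reference.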

Each structure is given as a SMILES string. In brackets after ≈: the same amount, converted by molar mass.

For the molecule `Cn1cnc2c(-c3ccco3)ncnc21`, the IC50 in the assay with K562 [1] was less than 10 mg/L.

`OC[C@H]1OC(n2cnc3c(-c4ccco4)ncnc32)[C@H](O)[C@@H]1O` (stereo partly drawn) registered an Inhibition in assay [2] of 0%.

In turn, `c1ccc(Cn2cnc3c(-c4ccco4)ncnc32)cc1` [9-BENZYL-6-(FURAN-2-YL)-9H-PURINE] returned a half-inhibitory concentration (IC50) in the assay on K562 [1] of 59 mg/L (≈ 214 µM). Further, in assay [3], the Selectivity index is 2.7.

`c1coc(-c2ncnc3c2ncn3CC2CCCCC2)c1` gave an IC50 in the assay on K562 [1] of 60 mg/L (≈ 213 µM).

Consider `c1ccc(Cn2cnc3c(-c4cccs4)ncnc32)cc1`, for which the IC50 is less than 10 mg/L in the assay on K562 [4] and greater than 10 mg/L in the assay on Vero. In assay [3], this molecule showed a Selectivity index greater than 1.6.

The molecule `c1ccc(Cn2cnc3c(-c4ccccc4)ncnc32)cc1` gave an IC50 in the assay with K562 [4] of less than 10 mg/L.

As to `Clc1nc(-c2ccco2)c2ncn(Cc3ccccc3)c2n1`, in the assay with K562 [5], the IC50 was 27 mg/L (≈ 86.9 µM). For the same molecule, the MIC in the assay on Lacticaseibacillus casei is greater than 10 mg/L. In addition, the EC99 in [6] came to 8.46 µg/mL. In addition, the concentration for an effect of 90% (EC90) in assay [7] stood at 0.038 mg/L (≈ 0.122 µM).

With `OC[C@H]1O[C@@H](n2cnc3c(-c4ccccc4)ncnc32)[C@H](O)[C@@H]1O`, the IC50 in the assay with K562 [1] turned out to be 99 mg/L (≈ 302 µM).

As for `Clc1nc(-c2ccccc2)c2ncn(Cc3ccccc3)c2n1`, the midpoint of inhibition in the assay on K562 [5], the IC50, lay at 76 mg/L (≈ 237 µM).

`c1ccc(CCn2cnc3c(-c4ccco4)ncnc32)cc1` returned an IC50 in the assay with K562 [1] of 53 mg/L (≈ 183 µM).

`CC(=O)OC[C@H]1O[C@@H](Cn2cnc3c(-c4ccccc4)ncnc32)[C@H](OC(C)=O)[C@@H]1OC(C)=O`: in assay [2], the Inhibition was 4%.

Take `CO[C@H]1/C=C/O[C@@]2(C)Oc3c(C)c(O)c4c(O)c(c(/C=N/N5CCN(C)CC5)c(O)c4c3C2=O)NC(=O)/C(C)=C\C=C\[C@H](C)[C@H](O)[C@@H](C)[C@@H](O)[C@@H](C)[C@H](OC(C)=O)[C@@H]1C` [RIFAMPIN]: the minimal inhibitory concentration (MIC) in [8] was 0.25 mg/L (≈ 0.304 µM).

Molecule `OC[C@H]1OC(n2cnc3c(-c4ccco4)nc(Cl)nc32)[C@H](O)[C@@H]1O` (stereo partly drawn) gave an IC50 in the assay on K562 [5] of 100 mg/L (≈ 283 µM). The Inhibition in assay [2] amounted to 7%.

Molecule `c1ccc(-c2ncnc3c2ncn3C2CCOCC2)cc1` registered a 50% inhibitory concentration (IC50) in the assay on K562 [1] of less than 10 mg/L.

`c1csc(-c2[nH]cnc3ncnc2-3)c1` returned a 50% inhibitory concentration (IC50) with K562 [1] of less than 10 mg/L.

With `C=CCn1cnc2c(-c3ccco3)ncnc21`, in the assay on K562 [1], the IC50 turned out to be 11 mg/L (≈ 48.6 µM).
